Results from ChEMBL document CHEMBL1123445, “Synthesis and antifolate properties of 5,10-methylenetetrahydro-8,10-dideazaminopterin” (J Med Chem, 1986).
Converted amounts (≈) assume the structure as drawn.

How the values were obtained:
[1] = test system: Lacticaseibacillus casei; assay: Compound was evaluated for growth inhibition in Lactobacillus casei MTX-resistant; format: functional, organism-based
In short: (§1)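 Lactobacillus casei growth was measured in medium with folate at 1 ng/mL.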

[2] = biological target: Dihydrofolate reductase (Lactobacillus casei, UniProt P00381); assay: Compound was evaluated for the inhibition of dihydrofolate reductase (DHFR)derived from Lactobacillus casei; parameters: species or system Lacticaseibacillus casei
[3] = test system: Lacticaseibacillus casei; assay: Compound was evaluated for growth inhibition in Lactobacillus casei ATCC 7469; format: functional, organism-based; in short: as §1
[4] = test system: L1210; assay: Compound was evaluated for growth inhibition in L1210 murine leukemia cells; format: functional, cell-based; conditions: Mus musculus
[5] = test system: Enterococcus faecium; assay: Compound was evaluated for growth inhibition in Streptococcus faecium MTX-resistant; format: functional, organism-based
In short: (§2)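 Bacterial growth inhibition was run in medium with folate at 1 ng/mL.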

[6] = test system: Enterococcus faecium; assay: Compound was evaluated for growth inhibition in Streptococcus faecium ATCC 8043; format: functional, organism-based; in short: as §2
[7] = biological target: T1, Thymidylate synthase (Lactobacillus casei, UniProt P00469); assay: Compound was evaluated for the inhibition of thymidylate synthase (TS) derived from Lactobacillus casei; parameters: species or system Lacticaseibacillus casei
T1 sequence (P00469 whole entry): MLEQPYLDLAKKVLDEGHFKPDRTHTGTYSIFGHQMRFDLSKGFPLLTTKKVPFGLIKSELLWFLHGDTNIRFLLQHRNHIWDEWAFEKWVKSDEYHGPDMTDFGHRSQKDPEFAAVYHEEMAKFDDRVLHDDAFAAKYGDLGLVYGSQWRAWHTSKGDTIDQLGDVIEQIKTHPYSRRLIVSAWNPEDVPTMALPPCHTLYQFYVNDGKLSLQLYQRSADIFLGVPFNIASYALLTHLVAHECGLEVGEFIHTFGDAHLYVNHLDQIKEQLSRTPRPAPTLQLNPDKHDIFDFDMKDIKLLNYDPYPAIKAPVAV

[8] = test system: L1210; assay: Compound was evaluated for inhibitory activity against DHFR in L1210 cells; format: functional, cell-based, Mus musculus
[9] = Lacticaseibacillus casei, read-out: IC50

Sequence of Dihydrofolate reductase (P00381 whole entry): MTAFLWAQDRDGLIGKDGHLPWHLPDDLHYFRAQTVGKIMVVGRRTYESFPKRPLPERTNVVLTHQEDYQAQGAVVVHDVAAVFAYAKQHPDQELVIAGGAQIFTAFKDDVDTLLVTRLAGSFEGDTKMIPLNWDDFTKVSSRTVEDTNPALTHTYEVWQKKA

SMILES	IC50 [1, 9]	IC50 [2]	IC50 [3]	IC50 [4]	IC50 [5]	IC50 [6]	IC50 [7]	Ki [8]	IC50 [1]
Nc1nc(N)c2c(n1)CCC1CC(c3ccc(C(=O)NC(CCC(=O)O)C(=O)O)cc3)C(=O)N21 (configuration not stated)	> 10000 ng/mL	1600 nM	0.54 ng/mL (≈ 0.00115 µM)	> 10000 nM	> 10000 ng/mL	6.2 ng/mL (≈ 0.0132 µM)	> 200000 nM	> 10 nM	
Nc1nc(N)c2c(n1)CCC1CC(c3ccc(C(=O)NC(CCC(=O)O)C(=O)O)cc3)CN21 (configuration not stated)	> 10000 ng/mL	1500 nM	1 ng/mL (≈ 0.0022 µM)	250 nM	530 ng/mL (≈ 1.17 µM)	2 ng/mL (≈ 0.0044 µM)	> 500000 nM	> 10 nM	
CN(Cc1cnc2nc(N)nc(N)c2n1)c1ccc(C(=O)N[C@@H](CCC(=O)O)C(=O)O)cc1 [METHOTREXATE]			0.009 ng/mL (≈ 1.98e-05 µM)	2.5 nM	3300 ng/mL (≈ 7.26 µM)	0.2 ng/mL (≈ 0.00044 µM)		0.0032 nM	> 500000 ng/mL
